ChEMBL document CHEMBL1154866, “Lanostane triterpenes from the fruiting bodies of Ganoderma lucidum and their inhibitory effects on adipocyte differentiation in 3T3-L1 Cells” (J Nat Prod, 2010)

Key:
[1] = system: 3T3-L1; test: Cytotoxicity against mouse 3T3L1 cells at 40 ug/ml after 2 days by MTT assay; assay type: cell-based; conditions: 3t3-l1, 48 h
Procedure, shortened: (§1)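 3T3-L1 preadipocytes seeded at 1 × 10^4 cells/well in DMEM + 10% bovine calf serum, 37 °C, 5% CO2. After 24 h, vehicle or sample (10 to 80 µg/mL) added in serum-free DMEM. After a further 24 h, MTT added for 2 h. Formazan dissolved in DMSO, OD read at 570 nm.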

[2] = system: 3T3-L1; test: Inhibition of adipocytes differentiation in mouse 3T3L1 cells assessed as lipid accumulation at 40 ug/ml after 8 days by Oil red O staining relative to control; assay type: functional; conditions: 3T3-L1, 192 h
Procedure, shortened: (§2)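 Differentiation induced 2 days post-confluence with DEX, 0.5 mM IBMX and insulin in DMEM/10% FBS for 2 days, then DMEM/FBS/insulin refreshed every 2 days. Sample added every 2 days for 8 days (40 µg/mL, or 5–40 µg/mL series). Day 8: PBS wash, 4% formaldehyde fixation, oil red O 30 min, dye eluted with 2-propanol, A510 versus untreated control. Mean ± SD, n=3.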

[3] = system: 3T3-L1; test: Cytotoxicity against mouse 3T3L1 cells at 80 ug/ml after 2 days by MTT assay; assay type: cell-based; conditions: 3t3-l1, 48 h; procedure, shortened: as §1
[4] = target: T1, Glycerol-3-phosphate dehydrogenase [NAD(+)], cytoplasmic (Mus musculus) (UniProt P13707); test: Inhibition of GPDH in mouse 3T3L1 cells assessed as reduction of NADH oxidation rate at 40 ug/ml; assay type: cell-based; set-up: scale not given: the % may be the effect or the level left; conditions: 3T3-L1
T1 sequence (whole entry): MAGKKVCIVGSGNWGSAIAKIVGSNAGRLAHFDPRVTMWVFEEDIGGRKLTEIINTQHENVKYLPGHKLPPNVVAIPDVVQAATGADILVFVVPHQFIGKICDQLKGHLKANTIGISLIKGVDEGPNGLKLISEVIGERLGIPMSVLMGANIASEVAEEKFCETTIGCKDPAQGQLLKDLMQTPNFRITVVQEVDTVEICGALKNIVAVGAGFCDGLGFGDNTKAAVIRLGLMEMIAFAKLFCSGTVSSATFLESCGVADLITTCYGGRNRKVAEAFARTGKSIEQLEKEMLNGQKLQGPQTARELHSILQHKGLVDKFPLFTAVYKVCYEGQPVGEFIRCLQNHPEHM
Procedure, shortened: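 Preadipocytes kept in DMEM/10% BCS; induced 2 days post-confluence with DEX, 0.5 mM IBMX and insulin in DMEM/10% FBS, then DMEM/FBS/insulin. Treated every 2 days (5–40 µg/mL) to day 8. Cells collected in extraction buffer and spun 12 000 rpm, 5 min, 4 °C. Supernatant A340 decline over 5 min gives NADH oxidation with dihydroxyacetone phosphate, as units per mg protein (Bradford). Mean ± SD, n=3.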

[5] = system: 3T3-L1; test: Inhibition of adipocytes differentiation in mouse 3T3L1 cells assessed as lipid accumulation after 8 days by Oil red O staining relative to control; assay type: functional, cell-based; procedure, shortened: as §2
[6] = system: 3T3-L1; test: Inhibition of adipocytes differentiation in mouse 3T3L1 cells assessed as lipid accumulation at 5 to 40 ug/ml after 8 days by Oil red O staining relative to control; assay type: functional; procedure, shortened: as §2

| Compound | Activity [1] | inhibition at 40 µg/mL [2] [%] | Activity [3] | Activity [4] [%] | inhibition [5] | inhibition (INH) [6] [%] |
| --- | --- | --- | --- | --- | --- | --- |
| C[C@H](CC(=O)C[C@@H](C)[C@H]1CC(=O)[C@@]2(C)C3=C(C(=O)C[C@]12C)[C@@]1(C)CCC(=O)C(C)(C)[C@@H]1CC3=O)C(=O)O [GANODERIC ACID E] | Non-toxic | 22 |  |  |  |  |
| CCCCOC(=O)CC[C@@H](C)[C@H]1CC(=O)[C@@]2(C)C3=C(C(=O)C[C@]12C)[C@@]1(C)CCC(=O)C(C)(C)[C@@H]1C[C@@H]3O [BUTYL LUCIDENATE A] | Non-toxic | 22 | Toxic |  |  |  |
| C[C@H](CCC(=O)O)[C@H]1CC(=O)[C@@]2(C)C3=C(C(=O)C[C@]12C)[C@@]1(C)CC[C@H](O)C(C)(C)[C@@H]1C[C@@H]3O [LUCIDENIC ACID N] | Non-toxic | 22 |  |  |  |  |
| C[C@H](CC(=O)C[C@@H](C)[C@H]1C[C@H](O)[C@@]2(C)C3=C(C(=O)C[C@]12C)[C@@]1(C)CCC(=O)C(C)(C)[C@@H]1C[C@@H]3O)C(=O)O [GANODERIC ACID A] | Non-toxic | 22 |  |  |  |  |
| COC(=O)CC[C@@H](C)[C@H]1CC(=O)[C@@]2(C)C3=C(C(=O)[C@@H](OC(C)=O)[C@]12C)[C@@]1(C)CC[C@H](O)C(C)(C)[C@@H]1C[C@@H]3O [METHYL LUCIDENATE P] | Non-toxic | 22 |  |  |  |  |
| CC(CC(=O)C[C@@H](C)[C@H]1CC(=O)[C@@]2(C)C3=C(C(=O)C[C@]12C)[C@@]1(C)CC[C@H](O)C(C)(C)[C@@H]1C[C@@H]3O)C(=O)O (some centres undefined) [GANODERIC ACID B] | Non-toxic | 22 |  |  |  |  |
| CC(CC(=O)C[C@@H](C)[C@H]1C[C@H](O)[C@@]2(C)C3=C(C(=O)C[C@]12C)[C@@]1(C)CCC(=O)C(C)(C)[C@@H]1CC3)C(=O)O (some centres undefined) [GANOLUCIDIC ACID A] | Non-toxic | 22 | Toxic |  |  |  |
| COC(=O)C(C)CC(=O)C[C@@H](C)[C@H]1C[C@H](O)[C@@]2(C)C3=C(C(=O)C[C@]12C)[C@@]1(C)CCC(=O)C(C)(C)[C@@H]1C[C@@H]3O (some centres undefined) [METHYL GANODERATE A] | Non-toxic | 22 | Toxic |  |  |  |
| COC(=O)C(C)CC(=O)C[C@@H](C)[C@H]1CC(=O)[C@@]2(C)C3=C(C(=O)[C@@H](OC(C)=O)[C@]12C)[C@@]1(C)CC[C@H](O)C(C)(C)[C@@H]1CC3=O (some centres undefined) [METHYL GANODERATE H] | Non-toxic | 22 |  |  |  |  |
| COC(=O)CC[C@@H](C)[C@H]1CC(=O)[C@@]2(C)C3=C(C(=O)C[C@]12C)[C@@]1(C)CCC(=O)C(C)(C)[C@@H]1CC3=O [METHYL LUCIDENATE F] | Non-toxic | 22 |  |  |  |  |
| COC(=O)C(C)CC(=O)C[C@@H](C)[C@H]1CC(=O)[C@@]2(C)C3=C(C(=O)C[C@]12C)[C@@]1(C)CC[C@H](O)C(C)(C)[C@@H]1C[C@@H]3O (some centres undefined) [METHYL GANODERATE B] | Non-toxic | 22 |  |  |  |  |
| COC(=O)C(C)CC(=O)C[C@@H](C)[C@H]1CC(=O)[C@@]2(C)C3=C(C(=O)C[C@]12C)[C@@]1(C)CCC(=O)C(C)(C)[C@@H]1C[C@@H]3O (some centres undefined) [METHYL GANODERATE D] | Non-toxic | 22 |  |  |  |  |
| COC(=O)CC[C@@H](C)[C@H]1CC(=O)[C@@]2(C)C3=C(C(=O)C[C@]12C)[C@@]1(C)CCC(=O)C(C)(C)[C@@H]1C[C@@H]3O [METHYL LUCIDENATE A] | Non-toxic | 22 | Toxic |  |  |  |
| CCCCOC(=O)C(C)CC(=O)C[C@@H](C)[C@H]1C[C@H](O)[C@@]2(C)C3=C(C(=O)C[C@]12C)[C@@]1(C)CCC(=O)C(C)(C)[C@@H]1C[C@@H]3O (some centres undefined) [BUTYL GANODERATE A] | Non-toxic | 22 | Toxic |  |  |  |
| CCCCOC(=O)[C@H](C)CC(=O)C[C@@H](C)[C@H]1CC(=O)[C@@]2(C)C3=C(C(=O)C[C@]12C)[C@@]1(C)CC[C@H](O)C(C)(C)[C@@H]1C[C@@H]3O [BUTYL GANODERATE B] | Non-toxic | 22 |  |  |  |  |
| COC(=O)CC[C@@H](C)[C@H]1CC(=O)[C@@]2(C)C3=C(C(=O)[C@@H](OC(C)=O)[C@]12C)[C@@]1(C)CC[C@H](O)C(C)(C)[C@@H]1CC3=O [METHYL LUCIDENATE E2] | Non-toxic | 22 |  |  |  |  |
| CCCCOC(=O)CC[C@@H](C)[C@H]1CC(=O)[C@@]2(C)C3=C(C(=O)C[C@]12C)[C@@]1(C)CC[C@H](O)C(C)(C)[C@@H]1C[C@@H]3O [BUTYL LUCIDENATE N] | Non-toxic | 56 |  | > 80 | Dose-dependent effect | 56 |
| COC(=O)C(C)CC(=O)C[C@@H](C)[C@H]1CC(=O)[C@@]2(C)C3=C(C(=O)C[C@]12C)[C@@]1(C)CCC(=O)C(C)(C)[C@@H]1CC3=O (some centres undefined) [METHYL GANODERATE E] | Non-toxic | 22 |  |  |  |  |
